Source: paper PMC11303814 (Nature Communications, 2024)
Changes are numbered by the printed parent chain.

Assays:
Format in all cases: cell-based
rP2X7-R125A = target: T1, rP2X7-R125A (Rattus norvegicus, UniProt Q64663, R125A); test: TEVC deactivation time; conditions: after 100 μM ATP or 10 μM BzATP
T1 sequence (Q64663 1-595 R125A): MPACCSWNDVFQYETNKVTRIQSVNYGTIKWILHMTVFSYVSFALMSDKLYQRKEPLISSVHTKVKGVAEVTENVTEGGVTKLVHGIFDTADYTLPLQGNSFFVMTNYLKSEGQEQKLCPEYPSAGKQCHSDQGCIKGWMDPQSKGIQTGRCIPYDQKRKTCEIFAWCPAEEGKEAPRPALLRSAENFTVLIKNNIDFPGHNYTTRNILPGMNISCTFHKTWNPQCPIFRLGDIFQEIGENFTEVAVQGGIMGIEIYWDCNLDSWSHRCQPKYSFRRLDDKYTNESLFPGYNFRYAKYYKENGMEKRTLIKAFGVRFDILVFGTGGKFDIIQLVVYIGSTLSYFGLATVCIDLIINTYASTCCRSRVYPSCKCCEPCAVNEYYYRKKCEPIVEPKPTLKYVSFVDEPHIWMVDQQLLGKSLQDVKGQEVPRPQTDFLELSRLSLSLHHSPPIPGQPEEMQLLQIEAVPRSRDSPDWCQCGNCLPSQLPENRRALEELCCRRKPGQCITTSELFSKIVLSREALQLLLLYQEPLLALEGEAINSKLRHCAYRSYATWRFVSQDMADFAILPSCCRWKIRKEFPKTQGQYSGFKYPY
Procedure, shortened: (§1)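 Xenopus oocytes injected with 50 nL of 10 ng/µL mutant rP2X7 mRNA, expressed ~20 h, clamped in pH 7.4 HEPES buffer with 0.1 mM flufenamic acid and EDTA. Currents were evoked by 100 µM ATP or 10 µM BzATP. τ is the time for current to return to 63% of baseline after agonist removal, from a one- or two-phase decay fit. Done in triplicate over first to third applications per oocyte; mean ± SD.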

rP2X7-Q143A/I214A = target: T2, rP2X7-Q143A/I214A (Rattus norvegicus, UniProt Q64663, I214A/Q143A); test: TEVC dose response; conditions: read-out: EC50 (apparent affinity), mean ± SD, triplicate
T2 sequence (Q64663 1-595 Q143A/I214A): T1 sequence (Q64663 1-595 R125A) with A125R, Q143A, I214A
Procedure, shortened: (§2)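 TEVC was run on Xenopus oocytes ~20 h after injection of wild-type or mutant rP2X7 mRNA, in pH 7.4 HEPES buffer with 0.1 mM flufenamic acid. Receptors were facilitated at 100 µM before recording. Dilution series: ATP 1.5 mM–2 µM (7 points), BzATP 300–0.14 µM (8 points). Responses were normalized to the largest concentration, fitted by nonlinear regression for EC50, and averaged across triplicates (mean ± SD).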

rP2X7-R125A/I214A [1] = target: T3, rP2X7-R125A/I214A (Rattus norvegicus, UniProt Q64663, I214A/R125A); test: TEVC dose response; conditions: read-out: EC50 (apparent affinity), mean ± SD, triplicate
T3 sequence (Q64663 1-595 R125A/I214A): T1 sequence (Q64663 1-595 R125A) with I214A
Procedure, shortened: as §2

rP2X7-R125A/I214A [2] = target: T3, rP2X7-R125A/I214A; test: TEVC deactivation time; conditions: after 100 μM ATP or 10 μM BzATP
Procedure, shortened: as §1

rP2X7-Q143A = target: T4, rP2X7-Q143A (Rattus norvegicus, UniProt Q64663, Q143A); test: TEVC deactivation time; conditions: after 100 μM ATP or 10 μM BzATP
T4 sequence (Q64663 1-595 Q143A): T1 sequence (Q64663 1-595 R125A) with A125R, Q143A
Procedure, shortened: as §1

| Compound | deactivation lifetime τ (rP2X7-R125A) | EC50 (rP2X7-Q143A/I214A) | EC50 (rP2X7-R125A/I214A [1]) | deactivation lifetime τ (rP2X7-R125A/I214A [2]) | deactivation lifetime τ (rP2X7-Q143A) |
| --- | --- | --- | --- | --- | --- |
| Nc1ncnc2c1ncn2[C@@H]1O[C@H](COP(=O)(O)OP(=O)(O)OP(=O)(O)O)[C@@H](O)[C@H]1O [ATP] | 3.5 ± 0.6 s | 290 ± 20 µM | 77 ± 10 µM | 3.7 ± 0.8 s | 1.2 ± 0.1 s |
| BzATP | 18 ± 3.7 s | 49 ± 4 µM | 14 ± 2 µM | 23 ± 13 s | 7.1 ± 0.6 s |
